Reference: PubChem BioAssay
Calls of active or inactive are those of the source.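 How the source made its calls, unless noted: active means inhibition at or above 50% at 10 µM; inactive means inhibition below 50%.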

Experiments:
[1] = inhibitors of TNFa-induced NFkB p65 translocation, primary screen, imaging, HUVEC, MLSMR starter and 10KST1 sets (AID 438;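 active means inhibition above 20% together with a positive visual image hit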;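 further: compound added about 3h40 before a 20 min TNFalpha stimulation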;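 on inhibition: signal is the nuclear over cytoplasmic p65 intensity ratio per well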); settings: HUVEC TNFa-induced p65 nuclear translocation; cell count: measured here: nuclei count (cytotoxicity indicator), at 2.08 µM; inhibition: at 2 µM, stronger effect = higher value, 0% TNFa-plus-vehicle, 100% no-TNFa wells
[2] = inhibitors of mutant huntingtin aggregation, primary screen, imaging, exon1htt(103Q)mCFP cells, high-content imaging (AID 483;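 active means visual image review flags a hit and inhibition of aggregation exceeds 20%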;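 further: compound exposure lasted 3 days before fixation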;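 on nuclei count: percent of the per-plate median nuclei count of sample wells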); settings: exon1htt(103Q)mCFP cell line, aggregate imaging, at 2 µM; inhibition of aggregation: stronger effect = higher value; nuclei count: measured here: cell count, toxicity
[3] = inhibitors of E-selectin induction by TNFa, primary screen, imaging, HUVEC, immunofluorescence, MLSMR starter and 10KST1 sets (AID 487;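 active means visually confirmed hit in the image check and inhibition above 20%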;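 on inhibition: signal is fraction of cell area covered by stained E-selectin grains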;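 on nuclei count: 100% = median nuclei count of all wells on the same plate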); settings: HUVEC TNFalpha-induced E-selectin immunofluorescence imaging, at 2 µM; inhibition: stronger effect = higher value; nuclei count: measured here: cell number, toxicity
[4] = molecular target: Voltage-gated potassium channel subunit beta-2 (Rattus norvegicus) (UniProt P62483); assay: KvBeta enzyme negative modulators, primary screen, biochemical, NADPH fluorescence (AID 622;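 active means fluorescence slope higher than the sample average by over 3 SD, cut at about -0.22 in these data, passing the limit was not always enough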;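 further: slope of raw intensity against log time taken from 70 to 1610 s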); settings: recombinant KvBeta, 4-cyanobenzaldehyde reduction, at 10 µM, stronger effect = higher value
Chain of Voltage-gated potassium channel subunit beta-2 (Rattus norvegicus) (P62483 whole entry, looked up): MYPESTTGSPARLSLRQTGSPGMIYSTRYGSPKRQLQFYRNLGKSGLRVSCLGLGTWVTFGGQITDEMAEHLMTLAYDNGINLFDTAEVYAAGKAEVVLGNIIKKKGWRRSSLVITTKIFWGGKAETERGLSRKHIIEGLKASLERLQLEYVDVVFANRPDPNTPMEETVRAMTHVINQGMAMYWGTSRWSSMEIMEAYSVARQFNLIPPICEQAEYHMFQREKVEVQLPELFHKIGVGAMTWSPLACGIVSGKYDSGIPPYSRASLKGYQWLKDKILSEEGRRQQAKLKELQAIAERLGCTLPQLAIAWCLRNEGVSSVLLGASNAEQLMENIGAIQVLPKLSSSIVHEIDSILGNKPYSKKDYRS

[5] = molecular target: Voltage-gated potassium channel subunit beta-2 (Rattus norvegicus) (UniProt P62483); assay: KvBeta positive modulators, primary screen, biochemical, NADPH fluorescence (AID 623;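 active means NADPH fluorescence slope more negative than the mean of all samples by about 3 SD, 99.7% confidence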;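 further: fluorescence intensity change per second fitted from 20 to 320 s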); settings: Recombinant KvBeta, NADPH fluorescence decrease slope, 10 min; at 10 µM; stronger effect = lower value
[6] = molecular target: Muscarinic acetylcholine receptor M4 (Homo sapiens) (UniProt P08173); assay: compounds altering M4/GIRK thallium flux, either direction, primary screen, M4 allosteric agonist project, cell-based, HEK293 M4/GIRK, BTC-AM (AID 625;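 active means fluorescence slope after compound addition differing from the mean of all tested samples at 99.7% confidence, mostly higher but some lower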;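 further: thallium influx through GIRK channels coupled to M4 in HEK293 cells with BTC-AM dye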); settings: at 10 µM, actives lie on both sides
Chain of Muscarinic acetylcholine receptor M4 (Homo sapiens) (P08173 whole entry, looked up): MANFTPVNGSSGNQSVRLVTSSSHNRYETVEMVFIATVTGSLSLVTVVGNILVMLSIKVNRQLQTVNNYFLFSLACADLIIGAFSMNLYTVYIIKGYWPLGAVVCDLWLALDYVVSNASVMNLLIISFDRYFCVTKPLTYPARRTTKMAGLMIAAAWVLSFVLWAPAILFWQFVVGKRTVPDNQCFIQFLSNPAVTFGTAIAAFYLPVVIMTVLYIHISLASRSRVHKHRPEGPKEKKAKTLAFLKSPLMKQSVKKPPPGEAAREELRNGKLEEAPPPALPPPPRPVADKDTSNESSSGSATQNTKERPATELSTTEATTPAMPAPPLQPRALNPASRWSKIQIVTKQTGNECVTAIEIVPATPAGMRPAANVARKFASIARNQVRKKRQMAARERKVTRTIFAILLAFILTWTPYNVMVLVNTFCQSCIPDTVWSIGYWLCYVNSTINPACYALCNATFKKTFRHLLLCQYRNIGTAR
Summary of the method: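 System: HEK293 cells with M4 receptor and GIRK channels | Incubation: Cells overnight at 37 °C, BTC-AM loading 1 h, reads 2 min total | Technique: Kinetic BTC-AM fluorescence sampled at 1 Hz, 10 s pre-addition baseline | Measure: Post-addition slope, 15–24 s, of baseline-normalized fluorescence | Control set: Carbachol positive, DMSO negative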

[7] = inhibitors of Sendai virus-induced IRF3 signaling, primary screen, TLR/RLR signaling modifier project, cell-based, Sendai virus stimulus, luciferase, 10K MLSCN set (AID 602276); settings: HEK293 RL24 IRF3 luciferase reporter, at 10 µM, stronger effect = higher value;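 further: firefly luciferase from ISG56 promoter only with Renilla not read in this screen; 0% = Sendai virus plus DMSO and 100% = medium plus DMSO without virus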
[8] = inhibitors of poly I:C-induced TLR3 signaling, primary screen, cell-based, poly I:C stimulus, luciferase, 10K MLSCN set (AID 602277;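 active means inhibition of the reporter signal at or above 50%; inactive means inhibition below 50%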); settings: HEK293-TLR3 RL24 IRF3 luciferase reporter, at 10 µM, stronger effect = higher value

SMILES	cell count [1]	inhibition [1]	inhibition of aggregation [2]	nuclei count [2] [%]	inhibition [3]	nuclei count [3] [%]	fluorescence slope [4]	NADPH fluorescence slope [5]	fluorescence slope [6]	inhibition [7]	inhibition [8]
CC1=C(C(=O)OCCOC(C)C)C(c2cc3c(cc2Br)OCO3)C2=C(CCCC2=O)N1 (centres undefined)	446	0.2% (inactive)	8.5% (inactive)	41.8	-37.4% (inactive)	105	-0.485 (inactive)	6.8e-05 (inactive)	0.00686 (inactive)	20.8% (inactive)	26.6% (inactive)
COc1ccc(OC)c(Nc2cc(-c3ccccc3)nc(N)n2)c1	423	9.2% (inactive)	-34.6% (inactive)	0.5	-25.1% (inactive)	115	-0.548 (inactive)	4.9e-06 (inactive)	0.00508 (inactive)	46.6% (inactive)	86.6% (active)
Cc1cc(C)n(-c2nc3ccccc3c(=O)n2OCCOc2ccccc2)n1	533	-9% (inactive)	-7.8% (inactive)	107	-17.9% (inactive)	94.2	-0.453 (inactive)	8.7e-05 (inactive)	0.00727 (inactive)	-12.3% (inactive)	-13.3% (inactive)
Cc1ccc(CN2C(=O)CCC2C(=O)NCC2CCCO2)cc1 (centres undefined)	317	10.5% (inactive)	-27.2% (inactive)	91	-16.2% (inactive)	97.8	-0.556 (inactive)	-2.2e-05 (inactive)	0.0066 (inactive)	-7.7% (inactive)	1.56% (inactive)
O=C(Cn1ccc2ccccc2c1=O)NCCC(=O)N1CCN(C(=O)c2ccco2)CC1	397	-14.1% (inactive)	11.3% (inactive)	98.1	9.4% (inactive)	97.8	-0.503 (inactive)	0.000132 (inactive)	0.00733 (inactive)	-0.7% (inactive)	6.13% (inactive)
CC(C)(C)C(=O)Cn1c(=N)n(Cc2ccccc2)c2ccccc21	394	6.1% (inactive)	8.9% (inactive)	99.1	20.9% (inactive)	96	-0.409 (inactive)	4.3e-05 (inactive)	0.00407 (inactive)	20% (inactive)	17.2% (inactive)
CNC(=O)CSc1nnc(-c2cc(C)cc(C)c2)o1	669	-5% (inactive)	0.4% (inactive)	123	-34.6% (inactive)	124	-0.547 (inactive)	-3.9e-05 (inactive)	0.00519 (inactive)	4.57% (inactive)	-12.1% (inactive)
C=C(c1cccc2ccccc12)P(=O)(O)O	429	11.9% (inactive)	18.4% (inactive)	92.8	18.6% (inactive)	99.8	-0.493 (inactive)	-0.000279 (inactive)	0.00428 (inactive)	17.7% (inactive)	22.1% (inactive)
CC(=O)c1c(C)[nH]c(C(=O)NC2=NCCS2)c1C	459	-9.6% (inactive)	15.8% (inactive)	61.1	23.6% (inactive)	95.2	-0.571 (inactive)	-1.9e-05 (inactive)	0.00678 (inactive)	-2.52% (inactive)	-11.8% (inactive)
CC1(C)CC(=O)C=C(Nc2ccc(F)cc2)C1	454	10.9% (inactive)	3.9% (inactive)	99.5	-20% (inactive)	109	-0.607 (inactive)	3.1e-05 (inactive)	0.00469 (inactive)	-2.98% (inactive)	13.6% (inactive)
C[C@H](NC(=O)Nc1cccc(C(F)(F)F)c1)C(=O)O	759	0.4% (inactive)	14.4% (inactive)	98	-1.7% (inactive)	92.5	-0.547 (inactive)	1.5e-05 (inactive)	0.00427 (inactive)	27.2% (inactive)	22.6% (inactive)
COc1ccc(-c2noc(C3CCCN(C(=O)CCc4ccccc4)C3)n2)cc1 (centres undefined)	383	-3.5% (inactive)	18.4% (inactive)	101	-83.2% (inactive)	57.8	-0.454 (inactive)	-5e-06 (inactive)	0.00551 (inactive)	12.3% (inactive)	1.57% (inactive)
CCOC(=O)C1CCCN(C(=O)c2ccc3c(=O)n(CCOC)c(=S)[nH]c3c2)C1 (centres undefined)	417	3.9% (inactive)	-2.5% (inactive)	81.3	20.2% (inactive)	91.8	-0.386 (inactive)	-6.4e-05 (inactive)	0.00594 (inactive)	6.16% (inactive)	-7.26% (inactive)
O=C(CN1C(=O)CCSc2ccccc21)Nc1ccc(F)cc1	312	0.7% (inactive)	-6% (inactive)	100	-8.3% (inactive)	110	-0.473 (inactive)	4.1e-05 (inactive)	0.00664 (inactive)	-6.29% (inactive)	2.08% (inactive)
